Results on 14 compounds are retold here after ChEMBL document CHEMBL1156604 (Bioorg Med Chem Lett, 2008).

For assay [1], the species on record is Homo sapiens. As to the kind of experiment: Selectivity ratio of Ki for human mu opioid receptor to Ki for human kappa opioid receptor.
Another assay has as its target Mu-type opioid receptor (Homo sapiens, UniProt P35372). Briefly: Displacement of [3H]DAMGO from human mu opioid receptor expressed in CHO cell membrane. It is filed as cell membranes. Background: Displacement assays read how much labelled ligand stays bound in the presence of the test substance.
Assay [2] has as its target Delta-type opioid receptor (Homo sapiens, UniProt P41143). As to the kind of experiment: Displacement of [3H]Naltindole from human delta opioid receptor expressed in CHO cell membrane. It is filed as cell membranes. The method, boiled down: (§1)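 Compounds were tested as hydrochloride salts in competition binding against the tritiated radioligand on CHO cell membranes. Ki values are given ± SEM.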

The species entered for assay [3] is Homo sapiens. Briefly: Selectivity ratio of Ki for human mu opioid receptor to Ki for human delta opioid receptor.
Assay [4] has as its target Kappa-type opioid receptor (Homo sapiens, UniProt P41145). Briefly: Displacement of [3H]U69593 from human kappa opioid receptor expressed in CHO cell membrane. In kind it is cell membranes. In a few lines:
as §1

The species named for assay [5] is Homo sapiens. As to the kind of experiment: Selectivity ratio of Ki for human kappa opioid receptor to Ki for human delta opioid receptor.

A word on the Ki: it is a measure of affinity in units of concentration, obtained from inhibition or displacement. Lower therefore signals tighter binding.

Sequence of Delta-type opioid receptor (P41143 whole entry): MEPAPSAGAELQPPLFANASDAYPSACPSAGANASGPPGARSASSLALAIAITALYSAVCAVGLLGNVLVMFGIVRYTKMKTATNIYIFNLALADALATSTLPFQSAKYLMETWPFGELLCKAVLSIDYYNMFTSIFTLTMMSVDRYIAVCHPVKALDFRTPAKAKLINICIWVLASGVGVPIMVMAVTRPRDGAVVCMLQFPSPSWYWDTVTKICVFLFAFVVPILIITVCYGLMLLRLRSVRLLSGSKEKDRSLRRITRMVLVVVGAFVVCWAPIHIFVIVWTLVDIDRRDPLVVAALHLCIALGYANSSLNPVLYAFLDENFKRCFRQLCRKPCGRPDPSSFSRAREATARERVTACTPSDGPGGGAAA
Sequence of Kappa-type opioid receptor (P41145 whole entry): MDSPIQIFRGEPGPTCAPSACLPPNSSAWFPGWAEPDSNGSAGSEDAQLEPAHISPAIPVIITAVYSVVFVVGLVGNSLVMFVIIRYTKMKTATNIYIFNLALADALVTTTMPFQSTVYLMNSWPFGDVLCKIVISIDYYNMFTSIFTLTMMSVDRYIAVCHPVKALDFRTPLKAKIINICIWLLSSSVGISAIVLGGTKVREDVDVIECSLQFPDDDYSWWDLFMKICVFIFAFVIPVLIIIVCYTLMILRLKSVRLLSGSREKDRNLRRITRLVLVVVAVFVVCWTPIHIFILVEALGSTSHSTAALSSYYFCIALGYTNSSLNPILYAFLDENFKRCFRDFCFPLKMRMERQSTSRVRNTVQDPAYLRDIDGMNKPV
Sequence of Mu-type opioid receptor (P35372 whole entry): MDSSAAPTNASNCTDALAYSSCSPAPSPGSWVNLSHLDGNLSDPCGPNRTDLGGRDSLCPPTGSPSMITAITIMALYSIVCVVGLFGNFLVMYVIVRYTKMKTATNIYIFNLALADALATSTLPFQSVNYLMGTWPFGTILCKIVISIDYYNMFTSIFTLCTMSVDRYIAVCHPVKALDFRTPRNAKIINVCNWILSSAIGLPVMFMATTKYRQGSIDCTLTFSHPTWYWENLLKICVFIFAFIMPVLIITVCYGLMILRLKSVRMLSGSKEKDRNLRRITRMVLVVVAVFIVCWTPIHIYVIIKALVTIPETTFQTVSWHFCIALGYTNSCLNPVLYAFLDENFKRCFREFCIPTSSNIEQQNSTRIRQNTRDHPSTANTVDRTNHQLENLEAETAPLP

For the compound `O=C(Cc1ccccc1)Oc1ccc2c(c1)[C@@]13CCCC[C@@]1(O)[C@@H](C2)N(CC1CCC1)CC3`, the Ratio Ki in the assay filed under Homo sapiens [1] was 1.5; in the assay filed under Homo sapiens [3] it was 197; in the assay filed under Homo sapiens [5], 1. Further, the inhibition constant Ki was determined as 0.32 nM on Mu-type opioid receptor, 63 nM in assay [2] and 0.48 nM in assay [4].
For `O=C(Cc1ccc(-c2ccccc2)cc1)Oc1ccc2c(c1)[C@@]13CCCC[C@@]1(O)[C@@H](C2)N(CC1CCC1)CC3`, the Ratio Ki in the assay listed under Homo sapiens [1] was determined as 1; in the assay listed under Homo sapiens [3], 218; in the assay filed under Homo sapiens [5] it was 3.1. The inhibition constant (Ki) on Mu-type opioid receptor turned out to be 2.7 nM; in assay [2], 190 nM; in assay [4], 0.87 nM.
For the compound `O[C@@]12CCCC[C@@]13CCN(CC1CCC1)[C@@H]2Cc1ccc(OCc2ccccc2)cc13`, the Ratio Ki was found to be 1.3 in the assay listed under Homo sapiens [1], 32 in the assay filed under Homo sapiens [3] and 1 in the assay listed under Homo sapiens [5]. Also, the Ki amounted to 21 nM at Mu-type opioid receptor, 670 nM in assay [2] and 28 nM in assay [4].
As to `O=C(Oc1ccc2c(c1)[C@@]13CCCC[C@@]1(O)[C@@H](C2)N(CC1CCC1)CC3)c1ccc(-c2ccccc2)cc1`, the Ratio Ki in the assay listed under Homo sapiens [1] is 1; in the assay filed under Homo sapiens [3] it was 46; in the assay filed under Homo sapiens [5] it was 1. Besides, the inhibition constant Ki was found to be 15 nM on Mu-type opioid receptor, 690 nM in assay [2] and 18 nM in assay [4].
As for `NC(=O)COc1ccc2c(c1)[C@@]13CCCC[C@@]1(O)[C@@H](C2)N(CC1CCC1)CC3`, the Ratio Ki in the assay listed under Homo sapiens [1] amounted to 1.2; in the assay filed under Homo sapiens [3] it was 11; in the assay filed under Homo sapiens [5], 1. In addition, the Ki at Mu-type opioid receptor stood at 55 nM; in assay [2], 760 nM; in assay [4], 67 nM.
`O=[N+]([O-])c1ccc(Oc2ccc3c(c2)[C@@]24CCCC[C@@]2(O)[C@@H](C3)N(CC2CCC2)CC4)cc1`: the figures for the Ratio Ki in the assay listed under Homo sapiens [1], in the assay filed under Homo sapiens [3] and in the assay filed under Homo sapiens [5] were 1.8, 94 and 1, respectively. Moreover, the Ki on Mu-type opioid receptor was found to be 16 nM; in assay [2] it was 1500 nM; in assay [4], 28 nM.
For `Cc1ccc(C(C)C(=O)Oc2ccc3c(c2)[C@@]24CCCC[C@@]2(O)[C@@H](C3)N(CC2CCC2)CC4)cc1` (some centres undefined), the Ratio Ki in the assay filed under Homo sapiens [1] was determined as 1; in the assay listed under Homo sapiens [3] it was 74; in the assay listed under Homo sapiens [5], 1.9. The values for the Ki (at Mu-type opioid receptor; in assay [2]; in assay [4]) were 2.3 nM, 96 nM and 1.3 nM, respectively.
With `Nc1ccc(Oc2ccc3c(c2)[C@@]24CCCC[C@@]2(O)[C@@H](C3)N(CC2CCC2)CC4)cc1`, the Ratio Ki in the assay listed under Homo sapiens [1] stood at 1.3; in the assay listed under Homo sapiens [3], 240; in the assay filed under Homo sapiens [5], 1. Further, the Ki at Mu-type opioid receptor was 3.9 nM; in assay [2], 930 nM; in assay [4], 5.2 nM.
In assay [4], `Oc1ccc2c(c1)[C@@]13CCCC[C@@]1(O)[C@@H](C2)N(CC1CCC1)CC3` [BUTORPHANOL] displayed a Ki of 0.12 nM.
For `C[C@H]1[C@H]2Cc3ccc(C(=O)N(C)CCc4ccc(-c5ccccc5)cc4)cc3[C@@]1(C)CCN2CC1CC1`, the Ratio Ki worked out at 1.6 in the assay filed under Homo sapiens [1], 1.8 in the assay filed under Homo sapiens [3] and 1 in the assay filed under Homo sapiens [5]. For the same compound, the Ki on Mu-type opioid receptor turned out to be 6.7 nM; in assay [2], 12 nM; in assay [4] it was 11 nM.
In the case of `OCCCOc1ccc2c(c1)[C@@]13CCCC[C@@]1(O)[C@@H](C2)N(CC1CCC1)CC3`, the Ratio Ki in the assay filed under Homo sapiens [1] was determined as 1; in the assay filed under Homo sapiens [3], 57; in the assay filed under Homo sapiens [5] it was 2.1. In addition, the Ki on Mu-type opioid receptor was determined as 18 nM; in assay [2], 490 nM; in assay [4], 8.6 nM.
Take `O=C(COc1ccccc1)Oc1ccc2c(c1)[C@@]13CCCC[C@@]1(O)[C@@H](C2)N(CC1CCC1)CC3`: the results for the Ratio Ki in the assay filed under Homo sapiens [1], in the assay filed under Homo sapiens [3] and in the assay listed under Homo sapiens [5] were 1, 458 and 1.3, respectively. For the same compound, the figures for the Ki (on Mu-type opioid receptor; in assay [2]; in assay [4]) were 0.061 nM, 22 nM and 0.048 nM, respectively.
As to `O[C@@]12CCCC[C@@]13CCN(CC1CCC1)[C@@H]2Cc1ccc(OCCc2ccccc2)cc13`, the Ratio Ki in the assay filed under Homo sapiens [1] came to 1; in the assay listed under Homo sapiens [3], 56; in the assay listed under Homo sapiens [5] it was 1. Besides, the inhibition constant Ki at Mu-type opioid receptor amounted to 10 nM; in assay [2], 500 nM; in assay [4], 9 nM.
Take `COc1ccc(CC(=O)Oc2ccc3c(c2)[C@@]24CCCC[C@@]2(O)[C@@H](C3)N(CC2CCC2)CC4)cc1`: the Ratio Ki in the assay listed under Homo sapiens [1] amounted to 1; in the assay listed under Homo sapiens [3], 110; in the assay filed under Homo sapiens [5] it was 1. In addition, the figures for the Ki (on Mu-type opioid receptor; in assay [2]; in assay [4]) were 0.22 nM, 23 nM and 0.21 nM, respectively.
